From PubChem BioAssay
Shown are actives, neighbours in structure and some others; about 3.3% of the full set was active somewhere.
PMI act hi M6P: PMI (human) activation, high substrate. P34949. coupled PMI enzyme assay, resazurin fluorescence, 20 min; stronger effect = higher value; 1 = untreated enzyme, 0 = substrate-free blank. activation factor at 20 µM. 190,000 compounds, 0.34% hits;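 active = activation factor of 2 or more at 20 µM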
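Test system: Human PMI in coupled enzyme assay | Input: 15 ng/mL PMI | Medium: HEPES-buffered pH 7.4 with magnesium and detergent | Compound: One concentration, 20 µM, in 1% DMSO | Incubation: Enzyme reaction with compound 20 min at room temperature | Detection: Diaphorase-driven resazurin-to-resorufin fluorescence, excitation 544, emission 590 nm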
ROMK mod: human ROMK K+ channel modulation, primary screen. P48048. Tet-inducible ROMK, thallium flux fluorescence; actives lie on both sides. B-score at 10 µM. 130,000 compounds, 2% hits. AID 1918;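 active = signal ratio slope over the read window, or its plate-corrected B-score, at least 3 SD from the plate mean, either direction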;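 note: B-score of the F/F0 ratio slope over 7 to 12 s after thallium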
ABCG2 block: blocks JC-1 efflux by human ABCG2 transporter; inhibition, % at 6.6 µM; IgMXP3 cells, flow cytometry; Q9UNQ0; 190,000 compounds, 0.1% hits;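 active = inhibition above 80%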
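Test system: IgMXP3 (ABCG2) plus far-red-tagged CCRF-Adr (ABCB1) cells / Amount: 3 million cells/mL in well / Reagent: JC-1 transporter substrate / Timing: 10 min compound exposure, 25 °C / Signal: flow cytometry, 530 nm JC-1 signal / Read-out: percent efflux inhibition, scaled nicardipine 100% to DMSO 0% / Benchmarks: nicardipine as high control, DMSO as low control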
Cl transport mod: modulators of human KCC2 chloride dependent transport. Q9H2X9. KCC2 cells, thallium flux FluoZin-2 fluorescence. B-score of Tl+ flux slope (higher = more flux/activation; lower = inhibition) at 10 µM. 190,000 compounds, 2.2% hits;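 active = thallium flux slope and its plate-corrected score both differing from the plate sample mean at a set confidence after two filtering rounds, in either direction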;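 note: slope of fluorescence scaled to starting intensity during 10 to 20 s after thallium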
ABCB1 block: blocks JC-1 efflux by human ABCB1 transporter; inhibition, % at 6.6 µM; CCRF-Adr cells, flow cytometry; P08183; 190,000 compounds, 0.067% hits; AID 1326; in the data active = inhibition above about 40%;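 note: higher value means more JC-1 retained so stronger ABCB1 efflux block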
Target sequence (P08183 whole entry, looked up): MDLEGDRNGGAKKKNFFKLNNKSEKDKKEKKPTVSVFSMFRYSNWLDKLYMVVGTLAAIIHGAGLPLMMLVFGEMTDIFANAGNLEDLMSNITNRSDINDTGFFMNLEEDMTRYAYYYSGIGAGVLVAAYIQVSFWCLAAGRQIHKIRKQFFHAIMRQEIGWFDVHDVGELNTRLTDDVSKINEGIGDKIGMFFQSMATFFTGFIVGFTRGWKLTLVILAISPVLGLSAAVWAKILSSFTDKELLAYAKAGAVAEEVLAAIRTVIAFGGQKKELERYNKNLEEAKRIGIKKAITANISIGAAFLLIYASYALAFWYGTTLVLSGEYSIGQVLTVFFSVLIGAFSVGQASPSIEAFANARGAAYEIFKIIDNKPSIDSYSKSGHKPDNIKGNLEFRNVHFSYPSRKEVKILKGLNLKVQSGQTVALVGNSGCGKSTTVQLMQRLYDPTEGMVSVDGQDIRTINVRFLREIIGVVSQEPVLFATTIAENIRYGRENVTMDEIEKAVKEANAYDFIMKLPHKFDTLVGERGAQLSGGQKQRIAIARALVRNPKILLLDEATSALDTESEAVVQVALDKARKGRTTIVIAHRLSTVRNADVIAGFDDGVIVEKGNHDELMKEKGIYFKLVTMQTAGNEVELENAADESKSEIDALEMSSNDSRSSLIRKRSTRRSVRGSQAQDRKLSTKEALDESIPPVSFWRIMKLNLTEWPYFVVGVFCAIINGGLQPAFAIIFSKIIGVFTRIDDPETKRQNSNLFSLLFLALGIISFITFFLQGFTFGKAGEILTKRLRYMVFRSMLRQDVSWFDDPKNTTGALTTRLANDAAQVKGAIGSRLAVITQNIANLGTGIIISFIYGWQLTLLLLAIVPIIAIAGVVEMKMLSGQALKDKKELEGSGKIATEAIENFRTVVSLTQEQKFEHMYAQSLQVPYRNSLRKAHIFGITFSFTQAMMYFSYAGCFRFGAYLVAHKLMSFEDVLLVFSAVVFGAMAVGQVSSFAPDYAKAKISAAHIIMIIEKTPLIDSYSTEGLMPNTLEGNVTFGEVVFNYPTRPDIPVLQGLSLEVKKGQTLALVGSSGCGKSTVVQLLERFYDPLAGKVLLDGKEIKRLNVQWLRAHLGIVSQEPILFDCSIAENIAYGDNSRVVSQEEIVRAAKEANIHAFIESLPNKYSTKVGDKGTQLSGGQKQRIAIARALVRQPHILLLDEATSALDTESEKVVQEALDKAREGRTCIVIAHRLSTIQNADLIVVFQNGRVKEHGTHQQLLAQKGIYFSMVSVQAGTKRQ
PMI act: increases human mannose-6-phosphate isomerase activity; AID 1214; P34949; 190,000 compounds, 0.005% hits; purified human PMI, coupled resazurin fluorescence, 20 min; stronger effect = higher value; 1 = vehicle control, 0 substrate-free wells; activation factor at 20 µM;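 active = activation factor of 2 or more at 20 µM, relative to plate controls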
ROMK retest: confirmation of human ROMK potassium channel modulators | shares compounds with ROMK mod | 3,000 compounds, 54% hits | AID 1917 | normalized thallium flux (F/F0 slope) at 10 µM | ROMK thallium flux, fluorescence ratio; stronger effect = lower value;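 active = Flux at 10 µM at least 3 SD below or above vehicle control mean in one or both replicates; inconclusive = no clear call, values can overlap the other calls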
Large screens that a line does not name were inactive (follow-up assays come after a bar, where shown).

CN(C)CCn1c(=S)[nH]c2ncccc2c1=O	none
Cc1cc(NC(=O)c2ccccc2Cl)n(C(C)(C)C)n1	none (no result: PMI act hi M6P, ROMK mod, ABCG2 block, ABCB1 block, PMI act)
CCCOc1ccc(C(C)=O)cc1CSc1nc(O)cc(=O)[nH]1	none
N#C/C(=C\c1ccc(N2CCOCC2)o1)C(=O)NCC1CCCO1 (configuration not stated)	ROMK mod -4.2 | ROMK retest 0.038
COC(=O)[C@@H]1CC[C@H](C)[C@@H](c2ccc(C)cc2)N1C(=O)c1ccc(/C=N/OCC[C@@H]2C=C[C@H](OC(C)=O)[C@@H](COC(C)=O)O2)cc1	none
O=C(Nc1ccc(O)c(-c2nc3ccccc3o2)c1)C1(c2ccc(Br)cc2)CCCC1	none (no result: ROMK mod) | ROMK retest inactive
C=C(C(=O)c1ccccc1)C(C)C(=C)C(=O)c1ccccc1	none (no result: ROMK mod)
O=C(CCl)N(c1ccccc1)c1ccccc1	ROMK mod -5.4 | ROMK retest 0.053
NS(=O)(=O)c1ccc(NC(=S)NC2CCCCC2)cc1	none
COc1ccc2c(Cl)c(C(=O)N/N=C/c3ccc4c(c3)OCO4)sc2c1	none
COc1ccc(C(C)(C)C)cc1NC(=O)c1cc(S(=O)(=O)N(C)C)ccc1N1CCCC1	none (no result: ROMK mod)
Cc1cccc(N2C(N)=C(C#N)C(C#N)(C#N)C2c2ccccc2)c1 (configuration not stated)	none (no result: ROMK mod) | ROMK retest 0.056
COc1ccc(-c2cc3nc4n(c(=O)c3s2)CCOC4)cc1	none (no result: PMI act hi M6P, ABCG2 block, Cl transport mod, ABCB1 block, PMI act)
Cc1nnc(SCc2c(Cl)cccc2Cl)n(N)c1=O	ROMK mod -2.9 | ROMK retest 0.061
N#Cc1c2ccc(OCC(N)=O)cc2n2ccccc12	ROMK mod -3.2 | ROMK retest 0.051
CCN(CC)C(=S)SCC(=O)Nc1ccc(S(N)(=O)=O)cc1	none
Cc1c([N+](=O)[O-])cc(S(=O)(=O)Nc2ccncc2)cc1[N+](=O)[O-]	ROMK mod -4.2 | ROMK retest inactive
COc1ccc(CNc2oc(COc3ccc(Cl)cc3)nc2C#N)cc1	ROMK mod -2.1 | ROMK retest inactive
CCOc1cccc(OCCCNCCCOC)c1	none
CC(=O)NCCNC(=O)C1CCCCN1S(=O)(=O)c1ccccc1 (configuration not stated)	none
Cc1ccc(-c2nc(CS(=O)CC(=O)NC3CCC(C)CC3)c(C)o2)cc1 (configuration not stated)	none (no result: ROMK mod, Cl transport mod)
C=CCn1c(SCc2ccc(C(=O)Nc3nccs3)cc2)nnc1-c1ccc(C)c(Cl)c1	none (no result: ROMK mod) | ROMK retest inactive
CN(C)CC(CCC(CN(C)C)C(=O)c1ccccc1)C(=O)c1ccccc1 (configuration not stated)	ROMK mod -3.2 (no result: PMI act hi M6P, ABCG2 block, ABCB1 block, PMI act) | ROMK retest 0.044
CCOC(=O)c1sc2nc(CC(=O)OC)nc(NCc3ccco3)c2c1C	none (no result: ROMK mod)
Fc1ccc(CNC(=S)NC2CCCCCC2)cc1	none
N#Cc1c(Nc2ccc(Cl)cc2)s[nH]c1=O	ROMK mod -12 (no result: PMI act hi M6P, ABCG2 block, ABCB1 block, PMI act) | ROMK retest 0.065
Cn1c(N)c(C(=O)COC(=O)c2cccnc2Cl)c(=O)n(C)c1=O	none (no result: ROMK mod) | ROMK retest inactive
Cc1cc2nc3n(c2cc1C)CC1CC(C(=O)NCCc2cccs2)N(C)C31 (configuration not stated)	none (no result: PMI act hi M6P, ROMK mod, ABCG2 block, ABCB1 block, PMI act)
CCOC(=O)c1c(C)n(-c2ccccc2)c2ccc(O)c(CN(C)C)c12	ROMK mod -1.8 | ROMK retest inconclusive
COc1cc(/C=N/NC(=O)COc2ccccc2C)ccc1OC(=O)c1cccs1	none (no result: ROMK mod)
N#CC1=C(N)N(c2ccccc2)C(c2cccc([N+](=O)[O-])c2)C1(C#N)C#N (configuration not stated)	none (no result: ROMK mod) | ROMK retest 0.037
Cc1ccc2c(c1)C(=O)C(=O)N2CCCOc1ccccc1	ROMK mod 3.6 (no result: PMI act hi M6P, PMI act) | ROMK retest inactive
CN(CC(=O)O)Cc1nc2ccccc2[nH]1	none
C/C(N)=C(/C#N)C(=O)CSc1nn(-c2ccc(Cl)cc2)c(=S)s1	none
O=S(=O)(c1ccc(F)cc1)N1CCn2c(nc3ccccc32)C1	none (no result: ROMK mod, Cl transport mod)
CC(=O)Nc1cccc(C(=O)/C=C/c2ccc(F)cc2)c1	ROMK mod -3.7 | ROMK retest 0.053
O=C(Nc1ccc2c(c1)OCCO2)c1ccccc1F	none (no result: Cl transport mod)
O=C(NNC1=Nc2cccc3cccc1c23)c1ccc(Br)cc1	ROMK mod -3.4 | ROMK retest inactive
CCCN1C(=O)c2cc(C(=O)Nc3ccc(OC)cc3OC)ccc2C1Nc1ccc(OC)cc1OC (configuration not stated)	ROMK mod -3.7 | ROMK retest inconclusive
